In PubChem BioAssay AID504679 (The Scripps Research Institute Molecular Screening Center, 2011):
Active and inactive are the calls of the source.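 How the source made its calls: active means IC50 of 10 µM or lower; inactive means IC50 above 10 µM.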

Each molecule was assayed on E. coli V66 + T4 gene 2 phage, OD growth (assay: RecBCD inhibition via phage-restricted bacterial growth – absorbance, V66 E. coli, dose response, counter-screen for AddAB inhibitor project, late-stage follow-up (AID 504679)).
Outline: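 System: E. coli V66 bacteria; probe or stimulus: gene 2 nonsense-mutant T4 bacteriophage at MOI 0.02; incubation: 18 h at 37 °C; signal: absorbance at 600 nm as bacterial growth measure; read-out basis: percent inhibition versus ciprofloxacin and DMSO wells; replicates: triplicate testing per compound concentration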

Compound | IC50
O=C(Nc1ccc(N2CCOCC2)cc1)c1ccc([N+](=O)[O-])o1 | > 119 µM (inactive)
Cc1cccnc1NC(=O)c1ccc([N+](=O)[O-])o1 | > 119 µM (inactive)
C=CCn1c(Sc2ncc([N+](=O)[O-])s2)n[nH]c1=O | 46.5 µM (inactive)
NC(=O)c1ccsc1NC(=O)COC(=O)c1ccc([N+](=O)[O-])o1 | > 119 µM (inactive)
CCn1cc(C(=O)O)c(=O)c2cnc(N3CCN(C(=S)Nc4ccccc4C(F)(F)F)CC3)nc21 | 103 µM (inactive)
CC(=O)Nc1ccc2nc(NC(=O)c3ccc([N+](=O)[O-])o3)sc2c1 | > 119 µM (inactive)
O=C(NCc1cccnc1)c1ccc([N+](=O)[O-])o1 | 93.8 µM (inactive)
O=C(Nc1ncccn1)c1ccc([N+](=O)[O-])o1 | > 119 µM (inactive)
O=C(OCC(=O)c1cccs1)c1ccc([N+](=O)[O-])o1 | > 119 µM (inactive)
Cc1ccc2nc(/C(C#N)=C\c3ccc([N+](=O)[O-])o3)[nH]c2c1 | > 119 µM (inactive)
N#Cc1c(NC(=O)c2ccc([N+](=O)[O-])o2)sc2c1CCC2 | > 119 µM (inactive)
O=C(Nc1cccc(NC(=O)c2ccccc2Cl)c1)c1ccc([N+](=O)[O-])o1 | > 119 µM (inactive)
